First the molecules themselves.
B1: tRNA (parent)
chain: GUUCCGUUGGCGUAAUGGUAACGCGUCUCCCUCCUAAGGAGAAGACUGCGGGUUCGAGUCCCGUACGGAACG

This sample holds only a part of the variants without activity.

Variants of B1 are the subject of the data set. The experiment in a line: yeast fitness relative to wild type (ratio to wild type); higher = fitter; tRNA-Arg(CCU), competitive growth, 37 C, YPD. The gist of the method: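 Gene amplicons from the start population and from each of six end populations were read by 100-nucleotide paired-end sequencing. Those end populations came from pooled Saccharomyces cerevisiae strains carrying tRNA-Arg(CCU) gene variants at the native locus, competed in YPD at 37°C for 24 hours. Fitness relative to wild type was worked out from changes in genotype frequencies. Genotypes needed ≥ 100 starting reads, and estimates < 0.5 were set to 0.5.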
Turning to GUUCCGUGGGCGUAAUGGUAACGCGUUUCACUCCUAAGGAGACGACUGCGGGUUCGAGUCCCGUACGGAACG [U8G C27U C30A A43C], the yeast fitness is not above 0.5.

With GUUCCGUGGGCGUAAUGGUAGCGCGUCUUCCCCCUAAGGAGAAGACUGCGGGUUCGAGUCCCGUACGGAACG [U8G A21G C29U U32C], the yeast fitness is not above 0.5. Under GUUCCGUGGGCGUAAUGGUAACGGGUCUCCCUCCUAAGGAAAAGACUGCGGGUUCGAGUCCCGUACGGAACG [U8G C24G G41A] stands 0.553; under GUUCCGUGGGCGUAAUGGUAAUGCGUCUCCCUCCUAAGGAGAAGACUGCGGGUUCGAGUCCAGUACGGAACG [U8G C22U C62A], 0.559.

As for GUUCCGUGGGCGUAAUGGUAUCGCGUGUCCCUCCUAAGGAGAAGACUGCGGGUUCGAGUCCCGUCCGGAACG [U8G A21U C27G A65C], the yeast fitness was not above 0.5. Consider GUUCCGUCGGCGUAAUGGAAACGCGUCUCCAUCCUAAGGACAAGGCUGCCGGUUCGAGUCCUGUACGGAACG [U8C U19A C31A G41C A45G G50C C62U], for which the yeast fitness was not above 0.5. For GUUCCGUGGGCGUAAUGGUAACGCGUCUCCCUCGUAAGGAGAAGACUGCGGGUUAGAGUCCCGUAUGGAACG [U8G C34G C55A C66U], the yeast fitness is not above 0.5. For the variant GUUCCGUGGGCGUAAUGGUAACGCGUCUCCCUCGUAAGGAGAAGACUGCGGGUUCGAGUCCCGUACGGAACG [U8G C34G], the yeast fitness is not above 0.5.

Take GUUCCGUGGGCGUAAUGGUUACGCGUCUCCCUCCUCAGGAGAAGACUGCGGGUUCGAGUCCCGUGCGGAACG [U8G A20U A36C A65G]: the yeast fitness was not above 0.5. As for GUUCCGUGGGCGUAAUGGUAACGCGUCUCCCUCCUACGGAGAAGACUGCGGGUUCGAGUCCCGUACGAAACG [U8G A37C G68A], the yeast fitness was not above 0.5. In the case of GUUCCGUGGGCGUCAUCGUAACGCGUCUCCCUCCUAAGGAGAAGACUGCGGGUUCGAGUCGCGUACGGAACG [U8G A14C G17C C61G], the yeast fitness is not above 0.5. Under GUUCCGUCGGCGUAAUGGUAACGCGCCUCCCUCCUAUGGAGAAGACUGCGGGUUCGGGUCCCGUACGGAACG [U8C U26C A37U A57G] stands not above 0.5; under GUUCCGUGGGCGUAAUGGUGACGCGUCUCCCUCCUAAGGAGAAGACUGCGGGUUCGAUUCCCGUGCAGAACG [U8G A20G G58U A65G G67A], not above 0.5; under GUUCCGUGGGCGUAAUGGUAACGAGUCUCGCUCCUAAGGGGAAGACUGCGGGUUCGAGUCCCGUACGGAACG [U8G C24A C30G A40G], 0.559. In the case of GUUCCGUCGGCGUAAUGGUAACGCGGCUCCCUCCUAAGGAGCAGACUGCGGGUUCGAGUCCCGUACGGAACG [U8C U26G A42C], the yeast fitness turned out to be 0.703. Take GUUCCGUCGGCGUAAUGGUAACGCGUCUCCCUCCUAAGGAGAAGACUGCGGGUGCGAGUCCCGAACGGAACG [U8C U54G U64A]: the yeast fitness was 0.543. For the variant GUUCCGUGGGUGUAAUGGUAACGCGUCUCCCUCCUAAGGAGAAGACUGCGGGUUCGAGUCCCGUACGGAACG [U8G C11U], the yeast fitness was 0.646.

On to GUUCCGUCGGCGUAAUGGGAAUGCGUCUCCUUCCUAAGGUGAAGACUGCGGGUUCGAGUCCCGUACAGAACG [U8C U19G C22U C31U A40U G67A], for which the yeast fitness came to 0.53.

Take GUUCCGUGGGCGUACUGGUAACGCGUCUCCCUCCUAAGGAGAAGACUGCGGGUUCGAGUCCCGUACGGAACG [U8G A15C]: the yeast fitness was 0.598. Regarding GUUCCGUGGGCGUAAUGGUAACGCGUCUCCCUCCUAAGGAGAAGGCUGCGGGUUCGAGUCCCGUACGGAACG [U8G A45G], the yeast fitness was 0.632. Regarding GUUCCGUGGGCGUAAUGGUAACGCGUCUCCCUCCUAAGGAGAAGCCUGCGGGUUCGAGUCCCGUACGGAACG [U8G A45C], the yeast fitness is 0.537. Consider GUUCCGUGGGCGUAAUGGUAACGCGUCUACCUCCUAUGGAGAAGACUGAGGGUUCGAGUCCCGUACGGAACG [U8G C29A A37U C49A], for which the yeast fitness is not above 0.5. In the case of GUUCCGUGGGCGUAAUGGUAACGCGUCUCCCUCCUAAGGAGACGACUGCGAGUUCGAGUCCCGUACGGAACG [U8G A43C G51A], the yeast fitness was not above 0.5. On to GUUCCGUGGGCGUAAUGGUAACGCGUCUCCCUCCUAAGGAGAAGACUGCGGGUUCGAGUCCCGUACGGAACG [U8G], for which the yeast fitness is 0.711.

In the case of GUUCCGUGGGCGUAAUGGUAACGGGUCUCCCUCCUAAGGAGAAGACUGCGGGUUAGAGUCCCGUUCGGAACG [U8G C24G C55A A65U], the yeast fitness was not above 0.5. For the variant GUUCCGUGGGCGUAAUGGUAUCGCGUCUCCCUCCUAAGGAGAAGACUGCGGGUUCGAGUCCUGUACGGAACG [U8G A21U C62U], the yeast fitness is not above 0.5. For GUUCCGUGGGCGUAAUGGUAGCACGUCUCCCUCCUAAGGAGAAGACUGCGGGUUCGAGUCCCGCACGGAACG [U8G A21G G23A U64C], the yeast fitness is not above 0.5. In the case of GUUCCGUCGGCGUAAUGGUAACGCGUCACCCUCCUAGGGACAAGACUGCGGGUUCGAGUCCCGUACGGAACG [U8C U28A A37G G41C], the yeast fitness is not above 0.5. Turning to GUUCCGUGGGCGUAAUGGUAACGCGUCUGCCUCCUAAGGAGAAGACUGCGGGUUCGAGUCCCGUACGGAACG [U8G C29G], the yeast fitness came to 0.55.

GUUCCGUGGGCGUAAUGGUAACGCGUCUCCGUCCUAAGGACAAGACUGCCGGUUCGAGUUCCGUACGGCACG [U8G C31G G41C G50C C60U A69C]: the yeast fitness is not above 0.5. On to GUUCCGUGGGCGUAAUGGUAACGAGUCUCGCUCCUAAGGGGAAGACGGCGGGUUUGAGUCCCGUACGGAACG [U8G C24A C30G A40G U47G C55U], for which the yeast fitness is 0.512.

Take GUUCCGUGGGCGUAAUGGUAACGGGUCUCCCUCCUAAGGAGAAGACUGCGGGUUCGAGAACCGUACGGAACG [U8G C24G U59A C60A]: the yeast fitness is not above 0.5.

Take GUUCCGUCGGCGUAAUGGGAACGCGUCUCCCUCCUAAGGAGAAGCCUGCGGGUUCGAGUCCCGUACGGAACG [U8C U19G A45C]: the yeast fitness was not above 0.5. In the case of GUUCCGUGGGCGUAAUGGUAACGCGUCUUCCUCCUAAGGAGAAGACUGCCGGUUCGAGACCCGUACGGAACG [U8G C29U G50C U59A], the yeast fitness is not above 0.5. The result for GUUCCGUGGGCGUAAUGGUAACGCGUCUCCCUCCUAUGGAGAAGACUGCGGAUUCGCGUACCGUACGGAACG [U8G A37U G52A A57C C60A] reads not above 0.5; that for GUUCCGUGGGCGUUACGGUAACGCGUCUCCCUCCUAAGGUGAAGACUCCGGGUUCGAGUCCCGUACGGAACG [U8G A14U U16C A40U G48C], not above 0.5; that for GUUCCGUGGGCGUAAUGGUACCGCGUCUCCCUCCUAAGGAGAUGACUGCGGGUUCGAGACCCAUACGGAACG [U8G A21C A43U U59A G63A], not above 0.5. As to GUUCCGUGGGCGUAAUGGUAACGAGUCUCGCUCCUAAGGGGAAGACGGCGGGUUUGAGUCCCGUAUGGACCG [U8G C24A C30G A40G U47G C55U C66U A70C], the yeast fitness was not above 0.5.

The values are drawn from the RNAGym collection of RNA variant scans (doi:10.1126/science.aae0568).
